Measurements from ChEMBL document CHEMBL4732146, “Nitric oxide-donating and reactive oxygen species-responsive prochelators based on 8-hydroxyquinoline as anticancer agents” (Eur J Med Chem, 2021).
Calls of active or inactive are those of the source. The rule behind the calls is not given here.

Tests used:
[1] = test system: HeLa; experiment: Cytotoxicity against human HeLa cells assessed as reduction in cell viability at 10 to 20 uM measured after 48 hrs by MTT assay; assay type: functional, cell-based; conditions: dose 10-20 µM
[2] = test system: PANC-1; experiment: Cytotoxicity against human PANC-1 cells assessed as reduction in cell viability at 20 uM measured after 48 hrs by MTT assay relative to control; assay type: functional
In short: (§1)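 MTT assay with 48 h compound exposure at 10 or 20 µM. Cells seeded 6 × 10⁴ per well and grown 24 h beforehand. MTT 4 h, DMSO solubilisation, A490 read. Percent cell death given as mean ± SD, n = 3.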

[3] = Metal chelating activity assessed as compound-Fe3+ complex formation measured after 40 mins by calcein dye based fluorescence assay; conditions: dose 10-50 µM
In short: (§2)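 Calcein (10 µM) in 50 mM HEPES was quenched by 10 µM CuCl₂ (or FeCl₃ for the Fe³⁺ arm). Chelator was added from DMSO stock to a final 10 or 50 µM and incubated 40 min at room temperature. Recovery rate was calculated from fluorescence (λex 485 / λem 520 nm); n = 3.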

[4] = test system: MCF7; experiment: Cytotoxicity against human MCF7 cells assessed as reduction in cell viability at 10 to 20 uM measured after 48 hrs by MTT assay; assay type: functional, cell-based; conditions: dose 10-20 µM; in short: as §1
[5] = test system: A549; experiment: Cytotoxicity against human A549 cells assessed as reduction in cell viability at 10 to 20 uM measured after 48 hrs by MTT assay; assay type: functional, cell-based; conditions: dose 10-20 µM
[6] = test system: PANC-1; experiment: Cytotoxicity against human PANC-1 cells assessed as reduction in cell viability at 10 uM measured after 48 hrs by MTT assay; assay type: functional, cell-based; in short: as §1
[7] = Metal chelating activity assessed as compound-Cu2+ complex formation measured after 40 mins by calcein dye based fluorescence assay; conditions: dose 10-50 µM; in short: as §2
[8] = test system: HepG2; experiment: Cytotoxicity against human HepG2 cells assessed as reduction in cell viability at 10 to 20 uM measured after 48 hrs by MTT assay; assay type: functional, cell-based; conditions: dose 10-20 µM; in short: as §1
[9] = test system: HCT-116; experiment: Cytotoxicity against human HCT-116 cells assessed as reduction in cell viability measured after 48 hrs in presence of CuCl2 by MTT assay; assay type: functional, cell-based; conditions: HCT-116, 48 h
In short: (§3)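 Cells seeded 6 × 10⁴ per well, cultured 24 h at 37 °C under 5% CO₂, then exposed to compound for 48 h, with or without 50 µM CuCl₂ or FeCl₃ co-incubation. MTT added for 4 h at 37 °C, formazan dissolved in DMSO, A490 read. IC50 reported as mean (SD), n = 3.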

[10] = test system: A549; experiment: Cytotoxicity against human A549 cells assessed as reduction in cell viability measured after 48 hrs in presence of FeCl3 by MTT assay; assay type: functional, cell-based; conditions: A549, 48 h
[11] = test system: MCF7; experiment: Cytotoxicity against human MCF7 cells assessed as reduction in cell viability measured after 48 hrs in presence of FeCl3 by MTT assay; assay type: functional, cell-based; conditions: MCF7, 48 h; in short: as §3
[12] = test system: MCF7; experiment: Cytotoxicity against human MCF7 cells assessed as reduction in cell viability measured after 48 hrs in presence of CuCl2 by MTT assay; assay type: functional, cell-based; conditions: MCF7, 48 h; in short: as §3
[13] = test system: PANC-1; experiment: Cytotoxicity against human PANC-1 cells assessed as reduction in cell viability measured after 48 hrs in presence of FeCl3 by MTT assay; assay type: functional, cell-based; conditions: PANC-1, 48 h; in short: as §3
[14] = test system: HeLa; experiment: Cytotoxicity against human HeLa cells assessed as reduction in cell viability measured after 48 hrs in presence of CuCl2 by MTT assay; assay type: functional, cell-based
[15] = Cytotoxicity against human RWPE2 cells assessed as reduction in cell viability measured after 48 hrs by MTT assay; assay type: cell-based; conditions: RWPE2, 48 h; in short: as §3
[16] = test system: PC-3; experiment: Cytotoxicity against human PC-3 cells assessed as reduction in cell viability measured after 48 hrs in presence of FeCl3 by MTT assay; assay type: functional, cell-based; conditions: PC-3, 48 h; in short: as §3
[17] = test system: PC-3; experiment: Cytotoxicity against human PC-3 cells assessed as reduction in cell viability measured after 48 hrs in presence of CuCl2 by MTT assay; assay type: functional, cell-based; conditions: PC-3, 48 h; in short: as §3
[18] = test system: SW1990; experiment: Cytotoxicity against human SW1990 cells assessed as reduction in cell viability measured after 48 hrs by MTT assay; assay type: functional, cell-based; conditions: SW1990, 48 h; in short: as §3
[19] = test system: HCT-116; experiment: Cytotoxicity against human HCT-116 cells assessed as reduction in cell viability measured after 48 hrs by MTT assay; assay type: functional, cell-based; conditions: HCT-116, 48 h; in short: as §3
[20] = Cytotoxicity against human H6C7 cells assessed as reduction in cell viability measured after 48 hrs by MTT assay; assay type: cell-based; conditions: H6C7, 48 h; in short: as §3
[21] = test system: HeLa; experiment: Cytotoxicity against human HeLa cells assessed as reduction in cell viability measured after 48 hrs in presence of FeCl3 by MTT assay; assay type: functional, cell-based
[22] = test system: PANC-1; experiment: Cytotoxicity against human PANC-1 cells assessed as reduction in cell viability measured after 48 hrs by MTT assay; assay type: functional, cell-based; conditions: PANC-1, 48 h; in short: as §3
[23] = test system: A549; experiment: Cytotoxicity against human A549 cells assessed as reduction in cell viability measured after 48 hrs in presence of CuCl2 by MTT assay; assay type: functional, cell-based; conditions: A549, 48 h
[24] = Drug metabolism in human PANC-1 cells assessed as nitric oxide release at 10 uM measured after 8 hrs by Griess assay; assay type: ADME, cell-based; conditions: panc-1, 8 h
In short: (§4)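 Cells exposed 8 h to 10 µM compound. Nitrite measured by Griess reagent kit at 540 nm against a NaNO₂ calibration curve. Mean ± SD, n = 3.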

[25] = test system: MCF7; experiment: Cytotoxicity against human MCF7 cells assessed as reduction in cell viability measured after 48 hrs by MTT assay; assay type: functional, cell-based; conditions: MCF7, 48 h; in short: as §3
[26] = test system: HCT-116; experiment: Cytotoxicity against human HCT-116 cells assessed as reduction in cell viability measured after 48 hrs in presence of FeCl3 by MTT assay; assay type: functional, cell-based; conditions: HCT-116, 48 h; in short: as §3
[27] = test system: SW1990; experiment: Cytotoxicity against human SW1990 cells assessed as reduction in cell viability measured after 48 hrs in presence of FeCl3 by MTT assay; assay type: functional, cell-based; conditions: SW1990, 48 h; in short: as §3
[28] = test system: HepG2; experiment: Cytotoxicity against human HepG2 cells assessed as reduction in cell viability measured after 48 hrs in presence of CuCl2 by MTT assay; assay type: functional, cell-based; conditions: HepG2, 48 h; in short: as §3
[29] = test system: HepG2; experiment: Cytotoxicity against human HepG2 cells assessed as reduction in cell viability measured after 48 hrs in presence of FeCl3 by MTT assay; assay type: functional, cell-based; conditions: HepG2, 48 h; in short: as §3
[30] = test system: A549; experiment: Cytotoxicity against human A549 cells assessed as reduction in cell viability measured after 48 hrs by MTT assay; assay type: functional, cell-based; conditions: A549, 48 h
[31] = test system: SW1990; experiment: Cytotoxicity against human SW1990 cells assessed as reduction in cell viability measured after 48 hrs in presence of CuCl2 by MTT assay; assay type: functional, cell-based; conditions: SW1990, 48 h; in short: as §3
[32] = test system: HepG2; experiment: Cytotoxicity against human HepG2 cells assessed as reduction in cell viability measured after 48 hrs by MTT assay; assay type: functional, cell-based; conditions: HepG2, 48 h; in short: as §3
[33] = test system: PANC-1; experiment: Cytotoxicity against human PANC-1 cells assessed as reduction in cell viability measured after 48 hrs in presence of CuCl2 by MTT assay; assay type: functional, cell-based; conditions: PANC-1, 48 h; in short: as §3
[34] = test system: PC-3; experiment: Cytotoxicity against human PC-3 cells assessed as reduction in cell viability measured after 48 hrs by MTT assay; assay type: functional, cell-based; conditions: PC-3, 48 h; in short: as §3
[35] = test system: HeLa; experiment: Cytotoxicity against human HeLa cells assessed as reduction in cell viability measured after 48 hrs by MTT assay; assay type: functional, cell-based
[36] = Drug metabolism in human SW1990 cells assessed as nitric oxide release at 10 uM measured after 8 hrs by Griess assay; assay type: ADME, cell-based; conditions: sw1990, 8 h; in short: as §4
[37] = Stability of compound in pH 5 PBS buffer measured after 5 to 24 hrs by RP-HPLC analysis; assay type: physicochemical; conditions: time 5-24 hrs
In short: (§5)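 Compound (1 µM) stirred at 37 °C either in PBS (pH 5.0, 7.4 or 10.0) containing 5% DMSO or in DMEM with 10% FBS. Aliquots were analysed by RP-HPLC (0.1% TFA water/methanol gradient, 256 nm) for remaining intact compound, up to 24 h.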

[38] = Stability of compound in DMEM with 10% fetal bovine serum measured after 5 to 24 hrs by RP-HPLC analysis; assay type: cell-free; conditions: time 5-24 hrs; in short: as §5
[39] = Stability of compound in pH 7.4 PBS buffer measured after 5 to 24 hrs by RP-HPLC analysis; assay type: physicochemical; conditions: time 5-24 hrs; in short: as §5
[40] = Stability of compound in pH 10 PBS buffer measured after 5 to 24 hrs by RP-HPLC analysis; assay type: physicochemical; conditions: time 5-24 hrs; in short: as §5

SMILES	Activity [1]	Activity [2]	Activity [3]	Activity [4]	Activity [5]	Activity [6]	Activity [7]	Activity [8]	IC50 [13]	IC50 [15]	IC50 [18]	IC50 [20]	IC50 [22]	IC50 [27]	IC50 [31]	IC50 [33]	also measured
O=C(NCCOc1no[n+]([O-])c1S(=O)(=O)c1ccccc1)c1ccc2cccc(O)c2n1	Active	Active	Dose-dependent effect	Active	Active	Active	Dose-dependent effect	Active	–	–	–	–	–	–	–	–	–
O=C(c1ccc2cccc(O)c2n1)N1CCC(Oc2no[n+]([O-])c2S(=O)(=O)c2ccccc2)CC1	Active	82.3%	Dose-dependent effect	Active	Active	Active	Dose-dependent effect	Active	14.8 µM	7.04 µM	6.59 µM	13.2 µM	9.05 µM	10.6 µM	0.79 µM	1.32 µM	IC50 [9]: 3.29 µM; IC50 [10]: 12.4 µM; IC50 [11]: 17 µM; IC50 [12]: 3.07 µM; IC50 [14]: 9.77 µM; IC50 [16]: 14.6 µM; IC50 [17]: 5.02 µM; IC50 [19]: 11.2 µM; IC50 [21]: 37.9 µM; IC50 [23]: 2.16 µM; Drug metabolism [24]: Metabolite_Detected; IC50 [25]: 15.4 µM; IC50 [26]: 17.2 µM; IC50 [28]: 4.05 µM; IC50 [29]: 19.9 µM; IC50 [30]: 7.8 µM; IC50 [32]: 14.6 µM; IC50 [34]: 10.4 µM; IC50 [35]: 33.9 µM; Drug metabolism [36]: Metabolite_Detected
O=C(/C=C\c1ccc2cccc(O)c2n1)N1CCN(CCOc2no[n+]([O-])c2S(=O)(=O)c2ccccc2)CC1	Active	Active	Dose-dependent effect	Active	Active	Active	Dose-dependent effect	Active	–	–	–	–	–	–	–	–	–
O=C(/C=C/c1ccc2cccc(O)c2n1)NCCOc1no[n+]([O-])c1S(=O)(=O)c1ccccc1	Active	Active	Dose-dependent effect	Active	Active	Active	Dose-dependent effect	Active	–	–	–	–	–	–	–	–	–
CC1(C)OB(c2ccc(COc3cccc4ccc(C(=O)NCCCOc5no[n+]([O-])c5S(=O)(=O)c5ccccc5)nc34)cc2)OC1(C)C	–	–	–	–	–	–	–	–	25.3 µM	39.8 µM	15.7 µM	40.4 µM	17.1 µM	20.8 µM	3.2 µM	4.89 µM	Stabilty [37]: Stable; Stability [38]: Stable; Stabilty [39]: Stable; Stabilty [40]: Stable
O=C(/C=C\c1ccc2cccc(O)c2n1)N1CCC(Oc2no[n+]([O-])c2S(=O)(=O)c2ccccc2)CC1	Active	Active	Dose-dependent effect	Active	Active	Active	Dose-dependent effect	Active	–	–	–	–	–	–	–	–	–
